In brackets after ≈: the same amount, converted by molar mass.
What was measured:
[1] = Aqueous solubility in pH 6.8 buffer solution by HPLC analysis; type: physicochemical
[2] = Metabolic stability in rat liver microsomes at 1 uM after 20 mins in presence of NADPH by HPLC analysis; type: ADME, microsome
[3] = Cmax in Crl:CD(SD) rat at 3 mg/kg, po by LC-MS/MS analysis; type: ADME, organism-based; design: dose 3 mg/kg, route oral; details: in vivo
How it was run: (§1)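 Rats were dosed i.v. at 0.2 mg/kg and p.o. at 3.0 mg/kg. Oral dosing was a suspension in 0.5% methyl cellulose or in corn oil, depending on the compound. Vd and CL came from i.v. dosing. Values are means of three animals.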

[4] = Tmax in Crl:CD(SD) rat at 3 mg/kg, po by LC-MS/MS analysis; type: ADME, organism-based; details: in vivo; how it was run: as §1
[5] = AUC in Crl:CD(SD) rat at 3 mg/kg, po by LC-MS/MS analysis; type: ADME, organism-based; details: in vivo
How it was run: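 Rats dosed orally at 3.0 mg/kg as a suspension in either 0.5% methyl cellulose or corn oil, depending on the compound. […] AUCpo is reported as ng·h/mL and is the mean of measurements in three animals.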

[6] = MRT in Crl:CD(SD) rat at 3 mg/kg, po by LC-MS/MS analysis; type: ADME, organism-based; details: in vivo; how it was run: as §1
[7] = Volume of distribution in Crl:CD(SD) rat at 0.2 mg/kg, iv by LC-MS/MS analysis; type: ADME, organism-based; details: in vivo; how it was run: as §1
[8] = Clearance in Crl:CD(SD) rat at 0.2 mg/kg, iv by LC-MS/MS analysis; type: ADME, organism-based; details: in vivo; how it was run: as §1
[9] = Oral bioavailability in Crl:CD(SD) rat at 3 mg/kg by LC-MS/MS analysis; type: ADME, organism-based; details: in vivo; how it was run: as §1
[10] = Metabolic stability in human liver microsomes at 1 uM after 20 mins in presence of NADPH by HPLC analysis; type: ADME, microsome
[11] = Retention time in human liver microsomes at 1 uM by HPLC analysis; type: ADME, microsome
How it was run: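 Incubated for 30 min with human liver microsomes. Parent and metabolites were analysed by HPLC and LC/MSⁿ, giving retention times, [M+H]⁺ and major fragment ions.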

[12] = pH 6.8 buffer solution, read-out: solubility

## Cc1ccc(C(=O)Nc2cc(-c3c(-c4ccc(F)c(C)c4)nc4cccnn34)ccn2)cn1
[1]; [12]
  solubility: 0.38 µg/mL (≈ 0.867 µM)
[2]
  remaining at 20 min, 1 µM: 53 µL/min/mg

## Cc1cc(-c2nc3cccnn3c2-c2ccnc(NC(=O)c3cc[n+]([O-])c(C)c3)c2)ccc1F.O=S(=O)(O)O
[1]; buffer
  solubility: Insoluble
[3]
  Cmax: 0.19 µg/mL
[4]
  Tmax: 1.67 h
[5]
  AUC: 2.13 µg·h/mL
[6]
  MRT: 5.63 h
[7]
  Vd: 1.38 L/kg
[8]
  clearance: 0.6 L/h/kg
[9]
  bioavailability: 42.6%

## Cc1cc(C(=O)Nc2cc(-c3c(-c4ccc(F)c(C)c4)nc4cccnn34)ccn2)ccn1
[1]; [12]
  solubility: 0.15 µg/mL (≈ 0.342 µM)
[2]
  remaining at 20 min, 1 µM: 65 µL/min/mg
[10]
  Stability: 132 µL/min/mg
[11]
  Retention_time: 33.4 min

## Cc1cc(-c2nc3cccnn3c2-c2ccnc(NC(=O)c3ccc(C)[n+]([O-])c3)c2)ccc1F
[1]; [12]
  solubility: 2.4 µg/mL (≈ 5.28 µM)
[2]
  remaining at 20 min, 1 µM: 23 µL/min/mg

## Cc1cc(-c2nc3cccnn3c2-c2ccnc(NC(=O)c3ccncc3)c2)ccc1F
[1]; [12]
  solubility: 0.75 µg/mL (≈ 1.77 µM)
[2]
  remaining at 20 min, 1 µM: 75 µL/min/mg
[10]
  Stability: 177 µL/min/mg

## Cc1cc(-c2nc3cccnn3c2-c2ccnc(NC(=O)c3cccnc3)c2)ccc1F
[1]; [12]
  solubility: 0.92 µg/mL (≈ 2.17 µM)
[2]
  remaining at 20 min, 1 µM: 71 µL/min/mg

## Cc1cc(-c2nc3cccnn3c2-c2ccnc(NC(=O)c3cc[n+]([O-])c(C)c3)c2)ccc1F
[1]; [12]
  solubility: 0.91 µg/mL (≈ 2 µM)
[2]
  remaining at 20 min, 1 µM: 16 µL/min/mg
[11]
  Retention_time: 23 min
[3]
  Cmax: 0.075 µg/mL
[4]
  Tmax: 2 h
[5]
  AUC: 0.703 µg·h/mL
[6]
  MRT: 5.32 h
[7]
  Vd: 1.38 L/kg
[8]
  clearance: 0.6 L/h/kg
[9]
  bioavailability: 13.5%

Source: ChEMBL document CHEMBL4219055, “Structure-based design, synthesis, and biological evaluation of imidazo[1,2-b]pyridazine-based p38 MAP kinase inhibitors” (Bioorg Med Chem, 2018)
